This is an account of results in the array DNA melting data of Ke et al. (doi:10.1101/2024.01.08.574731).

The nature of data set [1]: folding enthalpy; higher = less favourable; fluorescence melt of hairpins on a sequencing array, two-state fit. Particulars: sodium 0.088 M. Put shortly: (§1)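 Hairpins were imaged by Cy3 fluorescence on a sequenced MiSeq flow cell with annealed Cy3 and quencher oligos, in 50 mM Na-HEPES pH 8.0, 25 mM NaCl, in 2.5 °C steps up to 60 °C. Bootstrapped two-state fits of normalised signals gave melting temperature and folding enthalpy. Four replicates were combined by inverse variance, and fitted temperatures were raised by 9.35 °C to match UV melts.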

The nature of data set [2]: melting temperature; fluorescence melt of hairpins on a sequencing array, two-state fit, raised by 9.35 °C to match UV melts. The note with it: sodium 0.088 M. Put shortly: as §1

On to GGAGCCGAAAGGCAATCC ((((((....)))..))), for which the folding enthalpy in data set [1] was -11.2 kcal/mol. Further, the Tm in data set [2] is 38 °C.
GGAGCCGAAAGGCACTCC ((((((....)))..))): in data set [1], the folding enthalpy was -11.1 kcal/mol. In data set [2], the Tm was 39.9 °C.
As to GGAGCCGAAAGGCAGTCC ((((((....)))..))), the folding enthalpy in data set [1] is -13.2 kcal/mol. The Tm in data set [2] is 36.1 °C.
For GGAGCCGAAAGGCGATCC ((((((....)))..))), in that order: -9.49 kcal/mol and 51.6 °C.
For GGAGCCGAAAGGCGTTCC ((((((....)))..))), the folding enthalpy in data set [1] is -10.1 kcal/mol. In data set [2], the Tm was 40 °C.
Turning to GGAGCGGGAAACCGCTTC (.(((((....))))).), the folding enthalpy in data set [1] was -16.6 kcal/mol. In addition, in data set [2], the Tm was 58.2 °C.
As to GGAGCTCGAAAGAGTTCC (((.(((....))).))), in data set [1], the folding enthalpy is -42.9 kcal/mol. Besides, the Tm in data set [2] was 57.4 °C.
Taken in the same sequence, the figures for GGAGCTGGAAACGGCTCC (((((.(....).))))) were -48.2 kcal/mol and 59.9 °C.
For GGAGGACGAAAGTCTCC (((.(((....)))))), in that order: -22.6 kcal/mol and 50.5 °C.
For GGAGGAGAAATCCTCC ((((((....)))))), in that order: -40.8 kcal/mol and 54.4 °C.
On to GGAGGCGAAAGCCATCC ((((((....))).))), for which the folding enthalpy in data set [1] was -14.7 kcal/mol. The Tm in data set [2] was determined as 49.4 °C.
Regarding GGAGGCGAAAGCCCTCC ((((((....))).))), the folding enthalpy in data set [1] was -18.1 kcal/mol. For the same sequence, the Tm in data set [2] stood at 61.1 °C.
On to GGAGGCGAAAGCCGATCC ((((((....)))..))), for which the folding enthalpy in data set [1] was -9.71 kcal/mol. The Tm in data set [2] worked out at 51.8 °C.
Taken in the same sequence, the figures for GGAGGCGAAAGCCGTCC ((((((....))).))) were -9.55 kcal/mol and 52.9 °C.
With GGAGGCGAAAGCCTGTCC ((((((....)))..))), the folding enthalpy in data set [1] was -8.31 kcal/mol. In data set [2], the Tm was 38 °C.
Taken in the same sequence, the figures for GGAGGCGAAAGCCTTCC ((((((....))).))) were -13.5 kcal/mol and 57.9 °C.
As for GGAGGCGGAAACACCTCC (((((.(....).))))), in data set [1], the folding enthalpy is -39.4 kcal/mol. Moreover, the Tm in data set [2] was 50.1 °C.
For the sequence GGAGGCGGAAACGCCCCC ((.((((....)))).)), in data set [1], the folding enthalpy is -14.8 kcal/mol. Moreover, the Tm in data set [2] came out at 56.4 °C.
For GGAGGGACGAAAGTCTCC (((..(((....)))))), in data set [1], the folding enthalpy was -13.4 kcal/mol. Further, the Tm in data set [2] was 39.2 °C.
GGAGGGCGAAAGCCGTCC (((.(((....))).))): the folding enthalpy in data set [1] is -21 kcal/mol. Further, the Tm in data set [2] stood at 67 °C.
GGAGGGGCGAAAGCCTCC (((..(((....)))))): in data set [1], the folding enthalpy was -13.4 kcal/mol. Further, the Tm in data set [2] worked out at 44.8 °C.
Consider GGAGGGGGAAACCCTTCC (((.(((....))).))), for which the folding enthalpy in data set [1] is -25.7 kcal/mol. Besides, the Tm in data set [2] amounted to 49.2 °C.
Regarding GGAGGGGGAAACTCCTCC (((((.(....).))))), the folding enthalpy in data set [1] is -32.6 kcal/mol. Further, the Tm in data set [2] was determined as 53.8 °C.
For the sequence GGAGGTCGAAAGACTCC (((.(((....)))))), the folding enthalpy in data set [1] was -21.3 kcal/mol. The Tm in data set [2] worked out at 51.1 °C.
Take GGAGGTGAAAACCTCC ((((((....)))))): in data set [1], the folding enthalpy was -33.8 kcal/mol. Further, in data set [2], the Tm is 66.2 °C.
Turning to GGAGGTGGAAACGTCTCC ((((..(....)..)))), the folding enthalpy in data set [1] is -18.4 kcal/mol. Moreover, the Tm in data set [2] is 35.9 °C.
In the case of GGAGTAGGAAACTACTTC (.(((((....))))).), the folding enthalpy in data set [1] was -29.2 kcal/mol. Moreover, the Tm in data set [2] worked out at 44.4 °C.
For the sequence GGAGTATCGAAAGATTCC (((..(((....)))))), the folding enthalpy in data set [1] is -13.1 kcal/mol. Also, in data set [2], the Tm is 26.6 °C.
In the case of GGAGTCGAAAGACTGTCC ((((((....)))..))), in data set [1], the folding enthalpy is -12.1 kcal/mol. The Tm in data set [2] was found to be 35.2 °C.
Taken in the same sequence, the figures for GGAGTGGGAAACCATTCC (((.(((....))).))) were -31 kcal/mol and 46 °C.
With GGAGTTCGAAAGAAATCC (((.(((....))).))), the folding enthalpy in data set [1] was -33.8 kcal/mol. The Tm in data set [2] is 49.2 °C.
Taken in the same sequence, the figures for GGAGTTGAAAAACTCC ((((((....)))))) were -36.2 kcal/mol and 55.7 °C.
Turning to GGAGTTGGAAACAACTTC (.(((((....))))).), the folding enthalpy in data set [1] is -31.1 kcal/mol. In addition, the Tm in data set [2] is 47.5 °C.
For the sequence GGATAATCGAAAGATTCC (((..(((....)))))), the folding enthalpy in data set [1] is -14 kcal/mol. For the same sequence, the Tm in data set [2] stood at 27.6 °C.
Regarding GGATACCGAAAGGTTTCC (((.(((....))).))), the folding enthalpy in data set [1] was -37.6 kcal/mol. For the same sequence, the Tm in data set [2] was 50.2 °C.
Turning to GGATACGAAAGTAGTTCC ((((((....)))..))), in data set [1], the folding enthalpy was -9.9 kcal/mol. The Tm in data set [2] stood at 25 °C.
Taken in the same sequence, the figures for GGATACGAAAGTATCC ((((((....)))))) were -39.1 kcal/mol and 66 °C.
As to GGATACGAAAGTATGTCC ((((((....)))..))), in data set [1], the folding enthalpy was -12.5 kcal/mol. The Tm in data set [2] is 30.1 °C.
GGATACGGAAACGCATCC ((((.((....)).)))): the folding enthalpy in data set [1] was -29.1 kcal/mol. Besides, the Tm in data set [2] is 45.5 °C.
With GGATACGGAAACGTACCC ((.((((....)))).)), the folding enthalpy in data set [1] is -21.1 kcal/mol. Further, in data set [2], the Tm was determined as 43.3 °C.
Taken in the same sequence, the figures for GGATAGAAATATCC (((((....))))) were -17.5 kcal/mol and 36 °C.
Turning to GGATAGACGAAAGTCTCC (((..(((....)))))), in data set [1], the folding enthalpy was -14.6 kcal/mol. For the same sequence, the Tm in data set [2] is 33.6 °C.
Taken in the same sequence, the figures for GGATAGGGAAACCTACCC ((.((((....)))).)) were -21.9 kcal/mol and 35.2 °C.
For GGATAGGGAAACCTATTC (.(((((....))))).), the folding enthalpy in data set [1] was -29.4 kcal/mol. For the same sequence, the Tm in data set [2] is 34.9 °C.
For GGATAGTCGAAAGACTCC (((..(((....)))))), in that order: -13.6 kcal/mol and 33.1 °C.
For the sequence GGATATCCGAAAGGATCC (((..(((....)))))), the folding enthalpy in data set [1] is -11.4 kcal/mol. In addition, the Tm in data set [2] is 32.3 °C.
Taken in the same sequence, the figures for GGATATCGAAAGATCTCC (((.(((....))).))) were -30.9 kcal/mol and 39.1 °C.
Regarding GGATATCGAAAGATGTCC (((.(((....))).))), the folding enthalpy in data set [1] was -38.9 kcal/mol. Also, the Tm in data set [2] came out at 52 °C.
For GGATATGGAAACACATCC ((((.((....)).)))), the folding enthalpy in data set [1] is -26.3 kcal/mol. Moreover, the Tm in data set [2] turned out to be 31.5 °C.
Taken in the same sequence, the figures for GGATCACCGAAAGGTTCC (((..(((....)))))) were -13.1 kcal/mol and 30.3 °C.
Taken in the same sequence, the figures for GGATCACGAAAGTGTCC (((.(((....)))))) were -25.4 kcal/mol and 49.8 °C.
With GGATCACGAAAGTGTTCC (((.(((....))).))), the folding enthalpy in data set [1] is -34.3 kcal/mol. Further, the Tm in data set [2] came to 50.8 °C.
As for GGATCAGGAAACTAATCC ((((.((....)).)))), in data set [1], the folding enthalpy was -12.9 kcal/mol. Further, in data set [2], the Tm is 26.2 °C.
In the case of GGATCAGGAAACTGACCC ((.((((....)))).)), the folding enthalpy in data set [1] is -27.7 kcal/mol. The Tm in data set [2] was 41.4 °C.
Turning to GGATCAGGAAACTGATCC (((((((....))))))), the folding enthalpy in data set [1] was -44.2 kcal/mol. In addition, in data set [2], the Tm came to 64.5 °C.
